Sampled rows, rich in hits. Any-hit rate of the full collection: about 3.6%.
FGF22 binding: binders of human FGF22 protein, primary screen, FGF22 synaptogenesis inhibitor project, biophysical, thermal shift, single point. recombinant FGF22 thermal shift, SYPRO orange fluorescence; percent of sucrose octasulfate shift, DMSO zero. actives 1.5% (n = 340,000). activity (Tm shift, normalised), % at 9.99 µM. Fibroblast growth factor 22 (Homo sapiens), Q9HCT0;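 active means mean Tm shift, scaled 0 neutral to 100 positive control, at about 1.3% or above, every replicate too, limit read from the data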
Target sequence (Q9HCT0 whole entry, looked up): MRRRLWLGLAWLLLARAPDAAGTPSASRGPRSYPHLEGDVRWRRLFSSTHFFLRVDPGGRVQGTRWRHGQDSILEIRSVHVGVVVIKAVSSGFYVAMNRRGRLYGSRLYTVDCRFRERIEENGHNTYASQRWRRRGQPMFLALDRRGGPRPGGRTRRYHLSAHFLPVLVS
FID counter: compounds displacing fluorescent DNA intercalator, primary screen, artefact control for HCV NS3 helicase inhibitor project, biochemical, FID fluorescence. DNA fluorescent intercalator displacement. inhibition, % at 7.9 µM. actives 0.17% (n = 290,000). AID 1845, 2009; in the data active means inhibition above about 37%;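 further: 0% = vehicle and 100% = reference compound; higher means more ethidium bromide displaced from hairpin DNA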
GRIN3A LBD mod: binders of NR3A ligand-binding domain, primary screen, biophysical, differential scanning fluorimetry, uHTS. NR3A LBD differential scanning fluorimetry, Tm shift; 0% = protein alone, 100% = glycine-bound protein. Tm shift relative to glycine control, % at 25 µM. actives 2.5% (n = 340,000);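 active means melting temperature shift of at least 10% of the positive control shift, at one fixed dose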
ZTA counter: ZTA (EBV) inhibition in EBNA-1 counter-screen | P03206 | ZTA-DNA binding, fluorescence polarization | inhibition, % at 11 µM | actives 0.15% (n = 320,000) | AID 2234; in the data active means inhibition above about 33%
Target sequence (P03206 whole entry, looked up): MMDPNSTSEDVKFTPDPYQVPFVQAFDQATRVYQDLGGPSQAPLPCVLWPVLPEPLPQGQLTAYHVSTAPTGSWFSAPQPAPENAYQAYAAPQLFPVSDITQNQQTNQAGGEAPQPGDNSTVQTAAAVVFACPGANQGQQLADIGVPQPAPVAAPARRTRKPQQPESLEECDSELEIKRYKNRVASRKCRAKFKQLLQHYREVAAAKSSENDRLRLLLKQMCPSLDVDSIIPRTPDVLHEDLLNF
NS3 helicase inh: inhibitors of HCV NS3 helicase, primary screen, biochemical, Cy5 molecular beacon fluorescence | NS3 helicase DNA unwinding | inhibition, % at 10.9 µM | actives 0.56% (n = 290,000) | AID 1800, 2009;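 active means inhibition above the mean of all tested compounds plus 3 SD, set per campaign, cut at about 35% in these data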;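 further: 0% = DMSO wells and 100% = thioflavine S control wells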
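Test system: hepatitis C virus NS3 helicase domain fragment enzyme. Also added: annealed dual-labelled DNA beacon duplex, ATP-started. Timing: 60 min unwinding reaction at 25 °C after ATP addition. Technique: Cy5 fluorescence. Measure: % inhibition of unwinding.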
EBNA-1 inh: EBNA-1 DNA-binding inhibitors, primary screen, biochemical, fluorescence polarization; actives 0.34% (n = 300,000); inhibition, % at 14.8 µM; in the data active means inhibition above about 28%
The depositor's hits bear a star; nt = no result given.

SMILES	FGF22 binding	FID counter	GRIN3A LBD mod	ZTA counter	NS3 helicase inh	EBNA-1 inh
O=C(O)c1ccccc1Nc1ccc2nonc2c1[N+](=O)[O-]	0.4	-1.7	1.7	nt	19.7	nt
C[C@@H]1CN([C@H](C)CO)C(=O)c2cccc(NC(=O)Nc3ccccc3)c2O[C@@H]1CN(C)Cc1ccc(C(=O)Nc2ccccc2N)cc1	0.2	nt	nt	nt	nt	nt
COc1ccc2c3c([nH]c2c1)[C@H](CO)N(C(=O)Nc1ccc(F)cc1)CC31CCN(S(=O)(=O)c2cccc(F)c2)CC1	0.0	nt	nt	nt	nt	nt
CC1(C)CC(Cc2ccc(Cl)nc2)N(C(=O)OC(C)(C)C)C1 (stereo unspecified)	43.5*	nt	nt	nt	nt	nt
O=C(COc1ccc(F)cc1Cl)NC1CCCCCC1	-0.2	nt	-3.1	7.2	nt	nt
O=C(COC(=O)COc1ccc(Cl)cc1)Nc1ccc(F)c([N+](=O)[O-])c1	nt	13.9	12.0*	9.4	-0.7	0.6
Cc1ccc(Cl)cc1-c1cc(C(=O)Nc2ccc(F)cc2)[nH]n1	0.0	nt	nt	nt	nt	nt
Cc1nnc(SCc2cc([N+](=O)[O-])cc3c2OCOC3)n(N)c1=O	42.9*	3.4	0.3	2.3	9.3	-15.7
COc1ccc(NC(=O)Nc2cccc(NC(C)=O)c2)c(OC)c1	0.2	-1.3	6.1	4.2	1.9	-1.2
CO[C@@H]1CN(C)C(=O)c2cc(NC(=O)C3CC3)ccc2OC[C@H](C)N(Cc2cccc(F)c2)C[C@H]1C	0.3	nt	nt	nt	nt	nt
Cc1ccccc1OCc1nc2ccccc2c(=O)n1/N=C/c1cn[nH]c1-c1ccc(Br)cc1	-0.1	1.9	25.7*	5.3	5.4	1.3
COc1ccccc1Nc1cc(C(=O)NCCCN2CCOCC2)c2ccccc2n1	0.1	19.3	-0.7	-2.5	-4.3	-15.0
COc1ccc(-n2ncc3c(NCC(C)C)ncnc32)cc1	nt	-11.3	16.8*	-9.3	-0.5	5.7
O=C(Cc1nnc(NC(=O)c2ccccc2)s1)N/N=C/c1ccco1	-0.3	-9.0	0.0	4.5	22.7	9.6
C[C@H]1CN([C@@H](C)CO)C(=O)c2cccc(NC(=O)c3nc4ccccc4s3)c2O[C@H]1CN(C)S(C)(=O)=O	-0.2	nt	nt	nt	nt	nt
COC1CCN(Cc2cn(Cc3ccccc3)nc2-c2cc3ccccc3o2)CC1	-0.1	28.6	-1.2	-13.8	-57.4	5.1
O=C(NCC(O)c1ccc([N+](=O)[O-])cc1)Nc1ccccc1 (stereo unspecified)	-0.2	-4.6	5.6	0.6	9.8	-9.8
Cc1nc(-c2ccc([N+](=O)[O-])cc2)nc2[nH]ccc(=O)c12	-0.1	2.3	-1.0	nt	-10.0	nt
NC(=O)c1sc(=S)n2c1[nH]c(=O)c1sccc12	47.4*	-1.5	2.5	-18.6	2.8	-10.6
Cc1nc2ccccc2c(=O)n1NC(=O)c1ccc([N+](=O)[O-])cc1	43.1*	7.5	-1.0	2.4	-0.9	-0.2
Cc1c(/C=N\NC(=O)c2ccc(F)cc2)cnn1C	nt	-0.2	-3.6	-13.2	10.6	-4.0
C[C@@H]1CCCCO[C@@H](CN(C)C(=O)Cc2ccccc2)[C@H](C)CN([C@H](C)CO)C(=O)c2cc(NS(=O)(=O)c3ccc(Cl)cc3)ccc2O1	0.5	nt	nt	nt	nt	nt
Cc1cccc(NC(=O)NC(C)C(c2ccccc2)N2CCN(C)CC2)c1 (stereo unspecified)	43.2*	11.5	0.7	1.2	-8.5	0.5
NNC(=O)c1cc(-c2ccc(N)cc2)nc2ccc(Br)cc12	-0.1	4.8	18.1*	-8.5	5.0	-4.1
C[C@H](CO)N1C[C@H](C)[C@@H](CN(C)S(=O)(=O)c2cccs2)Oc2ccc(NC(=O)Cn3cnnn3)cc2CC1=O	0.0	nt	nt	nt	nt	nt
SMILES	FGF22 binding	FID counter	GRIN3A LBD mod	ZTA counter	NS3 helicase inh	EBNA-1 inh
Cc1ccc(OCC(=O)N/N=C/c2c[nH]c3ccccc23)c([N+](=O)[O-])c1	nt	0.5	23.7*	6.2	-8.1	-9.7
Clc1ccc(-c2cnn3c(-c4ccncc4)ccnc23)cc1	44.0*	-2.0	0.3	-13.5	1.1	2.8
O=C(COC(=O)c1cc(S(=O)(=O)Nc2ccccc2Cl)ccc1O)Nc1nc2ccccc2s1	-0.1	-6.6	23.8*	nt	3.9	nt
CCOc1ccc(OCc2ccc(C(=O)N3N=C(C(F)F)CC3(O)C(F)F)o2)cc1 (stereo unspecified)	0.4	-16.1	-8.7	2.1	-4.2	6.1
O=C(NC(Cc1c[nH]c2ccccc12)C(=O)N1CCOCC1)c1cccs1 (stereo unspecified)	0.4	-8.2	2.4	-4.8	0.9	-11.3
CC(=O)Nc1ccc(NC(=O)Nc2cccc(Cl)c2)cc1	0.3	-2.4	33.9*	13.4	-7.0	-9.0
Cc1[nH]n(-c2ccccc2)c(=S)c1C=Nc1ccc([N+](=O)[O-])cc1	-0.1	-2.7	23.0*	6.3	0.6	-1.1
O=C(O)c1ccc(/C=N/NC(=O)c2ccc(NS(=O)(=O)c3cccs3)cc2)cc1	0.2	-10.1	2.3	-11.1	-3.4	-2.6
COC(=O)Nc1ccc2c(c1)N(C(=O)CCN1CCN3CCCC3C1)c1ccccc1S2 (stereo unspecified)	nt	38.6*	-1.3	-2.4	-51.9	0.3
O=C(C1CCOCC1)N1C[C@@H]2[C@H](c3ccccc31)[C@@H](CO)N2Cc1ccc(Cl)cc1	0.2	nt	nt	nt	nt	nt
O=C(Nc1cccc([N+](=O)[O-])c1)c1ccc(CSc2ccccc2)cc1	nt	7.4	30.8*	-3.8	-1.7	9.9
Cc1cc(C)cc(OCC(=O)OCC(=O)NCc2cccs2)c1	-0.3	-4.3	16.1*	2.5	-7.9	-4.0
CNC(=S)SCCOc1ccccc1C	-0.1	-3.0	15.3*	-4.1	6.0	8.2
COc1cccc(NC(=S)/C(=C(\[O-])c2ccc([N+](=O)[O-])cc2)[n+]2ccccc2)c1	43.4*	5.0	-1.2	4.6	-2.3	-13.2
COc1cccc(NC(=O)Nc2ccc(C)c(Cl)c2)c1	0.3	4.3	33.6*	3.2	-11.9	3.2
COc1ccc(-c2cc(C(=O)NCCCN3CCOCC3)c3cc(C(C)C)ccc3n2)cc1	0.1	37.2*	0.0	3.7	-85.6	15.8
O=C(Nc1ccc(COc2ccccc2)cc1)c1cccc([N+](=O)[O-])c1	0.6	-5.2	21.9*	-19.3	4.5	-6.9
COc1cccc(Nc2ccc(Nc3cccc(OC)c3)nn2)c1	nt	3.5	33.4*	-4.2	1.7	-6.1
Cc1ccc(-c2csc3ncnc(N4CCc5ccccc5C4)c23)cc1	nt	-2.9	-13.3	9.2	2.8	-3.0
Cc1cc(N)n(-c2ccc(C(=O)O)cc2)n1	42.9*	-3.1	-1.9	1.6	10.0	5.5

Screens as filed in PubChem BioAssay.
